# Screens: PubChem, SRMLSC
# The sample as a whole holds a higher share of hits than the screen did.
# PostGolgi yeast – growth inhibition of a yeast mutant, post-Golgi transport screen. post-Golgi transport phenotypic cell assay. inhibition, % at 10 µM. actives 0.9% (n = 98,000);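 also: yeast cells grown in 1536-well plates; yeast grown about 18 h at 30C before absorbance read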
# PostGolgi ctrl – inhibits growth of the yeast control strain | efflux-deficient yeast background strain, growth absorbance A615, 16 h | inhibition, % at 10 µM | actives 5% (n = 98,000) | AID 738
# Yeast growth inh – reduces growth of yeast BB579 in restrictive medium; S. cerevisiae BB579 growth, OD615, 48 h; inhibition, % at 10 µM; actives 0.51% (n = 140,000); AID 804;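 active = inhibition above a set limit, 3 SD over the mean compound inhibition, cut at about 44% in these data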
#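 Test system: DeaD yeast strain BB579 / Buffer or medium: restrictive glucose-based CSMM-D medium / Doses: single 10 µM dose / Schedule: 4 h cell preincubation, 48 h compound exposure, 30 °C humidified / Technique: culture absorbance at 615 nm / Controls: amphotericin B positive control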
# Yeast life ext – extends the lifespan of yeast; inhibition of the nicotinamide effect, % at 10 µM; S. cerevisiae growth with nicotinamide, OD615; deaD strain in restrictive glucose medium; AID 775; actives 0.68% (n = 130,000);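 active = inhibition above a set limit, placed 3 SD over the median of all compounds, cut at about 26% in these data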;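 also: 0% = nicotinamide-treated wells and 100% = cells grown without nicotinamide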
#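 Buffer or medium: CSMM-D glucose medium, restrictive; test system: modified budding yeast, DeaD strain; compound: single dose 10 µM compound, 0.25% DMSO; schedule: culture preincubation 4 h, compound exposure 48 h, both 30 °C; detection: optical density (absorbance) at 615 nm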
# * marks the source's active call; other numbers are inactive results; nt = not tested or not shown. Rule as the data show it, unless noted: active = inhibition above about 30%; inactive = the rest.
SMILES,PostGolgi yeast,PostGolgi ctrl,Yeast growth inh,Yeast life ext
COC(=O)c1ccccc1S(=O)(=O)N(CCCO)Cc1cc2c(C)ccc(C)c2[nH]c1=O,9.8,36.5*,-35.4,-20.7
O=C(Nc1ncc(Cc2cc(Cl)ccc2Cl)s1)c1ccc([N+](=O)[O-])cc1,6.7,31.4*,-18.3,-8.9
COc1ccc(CCN2C(=O)CC(C(N)=O)SC2=Nc2ccccc2)cc1OC (configuration not stated),18.6,4.7,-4.5,-11.0
CCOc1ccc(Oc2cc(NC(=O)c3ccco3)cc([N+](=O)[O-])c2)cc1,-1.0,43.8*,-15.9,-14.0
CN(CCCNC(=O)COc1cc(=O)n(C)c2ccccc12)Cc1ccccc1,6.0,4.8,-26.7,7.1
CCOc1ccc2ncc(S(=O)(=O)c3ccc(C)cc3)c(N3CCC4(CC3)OCCO4)c2c1,nt,nt,-38.8,7.6
CCOC(=O)C1CCN(S(=O)(=O)c2cccc3nonc23)CC1,14.6,7.6,-49.4,-0.2
O=c1c(Cc2ccc(Cl)cc2Cl)c(O)ccn1Cc1ccc(Cl)cc1,14.0,62.0*,-33.4,2.6
COc1ccc(C(=O)Nc2ccc(OCc3ccccc3)cc2)cc1[N+](=O)[O-],-3.5,-0.5,8.9,60.3*
Cn1c(N2CCC(C(N)=O)CC2)nc2c1c(=O)n(Cc1cccc(Br)c1)c(=O)n2C,-8.9,4.6,-49.3,-4.9
CCOCCCNc1nc2c(c(=O)n(C)c(=O)n2C)n1CCCc1ccccc1,-11.9,32.9*,6.6,-14.6
COc1ccccc1-c1c(C)nn2c(N3CCN(Cc4ccccc4)CC3)cc(C)nc12,-11.0,30.2*,-2.7,-6.5
CC(C)c1ccc(C2=C(O)c3ccccc3C(=O)C2=O)cc1,nt,nt,5.0,46.4*
O=C(NCc1ccco1)c1ccc(Cn2c(=O)c3ccccc3n(Cc3cccc(Cl)c3)c2=O)cc1,19.4,14.6,-60.0,-1.8
FC(F)(F)c1ccc(N2CCOCC2)c(Nc2nc3ccccc3n3cnnc23)c1,6.8,51.8*,-55.1,-26.9
CCc1ccc(C(=O)CSc2nc3cc(S(=O)(=O)N4CCOCC4)ccc3n2CC)cc1,nt,nt,-23.6,4.4
O=C(Oc1c(Cl)cc(Cl)c2cccnc12)c1cccc([N+](=O)[O-])c1,nt,nt,99.8*,-11.8
O=C(O)CCCc1nc(-c2ccccc2)no1,-2.0,-0.6,-14.8,-3.3
O=C(Nc1ccc(Br)cc1Cl)Nn1cnnc1,3.0,33.9*,-17.1,-3.1
N#Cc1ccc(CSc2nnc(-c3cccs3)n2-c2ccccc2)cc1,-4.5,43.2*,-61.2,-1.9
CCn1c(/N=C/c2ccccc2NS(=O)(=O)c2ccc(C)cc2)nc2ccccc21,nt,nt,-5.4,49.8*
COC(=O)C1=C(CSc2nc3ccccc3o2)NC(=O)NC1c1cc(C)ccc1C (configuration not stated),-1.4,49.2*,-48.5,0.0
CCOC(=O)CCCNC(=O)COc1ccccc1C#N,-8.5,0.3,-10.5,65.7*
Cc1cccc(-c2nnc3sc(-c4ccccc4C)nn23)c1,6.2,63.9*,43.9*,-8.1
O=C(OCC(=O)N1CCN(C(=O)c2ccco2)CC1)c1ccccc1C(=O)c1ccccc1,4.2,2.8,-50.8,-15.6
SMILES,PostGolgi yeast,PostGolgi ctrl,Yeast growth inh,Yeast life ext
O=C(N/N=C1\CC2CC=CC12)c1ccc(COc2ccccc2)cc1 (configuration not stated),nt,nt,54.5*,-4.3
Cc1ncoc1C(=O)Nc1cccc(Cl)c1C,-5.7,7.7,-47.1,-11.1
CSc1nc2ccc(NC(=O)C3CC(=O)N(Cc4ccccc4)C3)cc2s1 (configuration not stated),-6.5,12.5,-55.8,-8.4
CC(C)CNc1cc(=O)n(C)c(=O)n1C,6.4,47.9*,35.0,0.0
CC(=O)N1c2ccccc2Nc2ccccc21,nt,nt,-44.3,-5.2
Cc1nnc(NC(=O)C2CCCN(S(=O)(=O)c3ccccc3C(F)(F)F)C2)s1 (configuration not stated),0.6,41.9*,-70.0,-1.2
CSC1=C(C#N)C(c2ccccc2C)C(C#N)=C(N)N1 (configuration not stated),1.6,49.9*,-39.2,0.4
Clc1cccc(-c2cc3nc4c(c(N5CCN(c6cnccn6)CC5)n3n2)CCCC4)c1,nt,nt,-31.4,nt
COc1ccccc1-c1nnc(NC(=O)C(C)SC2=NCCS2)s1 (configuration not stated),11.2,37.5*,-9.6,-9.7
CC1=C(C)/C(=N\OS(=O)(=O)c2ccc(C)cc2)C=CC1=O,nt,nt,99.2*,-9.8
C[C@]12CC[C@@H]3c4ccc(O)cc4CC[C@H]3[C@@H]1C[C@@H](O)[C@@H]2O,nt,nt,-28.2,3.1
CCc1nc(N2CCCC(C)C2)c2oc3ccccc3c2n1 (configuration not stated),10.4,47.5*,-2.3,-13.5
O=C1c2ccccc2C(=O)N1CCCCn1c(=O)oc2ccccc21,4.0,44.4*,-35.4,-10.2
O=C(CSc1ncccn1)n1c2c(c3ccccc31)CCCC2,-0.8,50.7*,12.9,-5.7
CCOC(=O)C1=C(CSc2nc3ccccc3s2)NC(=O)NC1c1ccc(OC)cc1 (configuration not stated),-0.3,42.1*,-30.4,0.9
O=C1/C(=C/c2ccccc2)CSc2sccc21,-8.5,9.5,-21.6,-4.4
COC(=O)c1ccccc1S(=O)(=O)N(Cc1ccco1)Cc1cc2cc(OC)ccc2[nH]c1=O,-1.0,7.2,-40.5,-2.3
Cc1ccc(-n2c(C)cc3c2CC(C)(C)CC3=O)cc1C,16.1,31.2*,-55.8,17.1
COc1cccc2c(=O)c3c(cnn3C)n(C)c12,42.1*,-5.8,73.9*,-20.1
COc1ccccc1OCc1ccc(C(=O)NC(C)(C)C)o1,-2.6,7.4,-0.5,-16.3
CCOC(=O)c1oc2ccccc2c1NC(=O)c1cccc(OC)c1OC,15.1,46.2*,-45.1,14.9
COc1ccc(CNC(=O)CN(C2CCCCC2)S(C)(=O)=O)cc1,nt,nt,-25.1,3.8
CCCN(CCC)c1nc(Cl)nc(NCc2ccco2)n1,20.9,38.4*,-39.6,-5.2
CCCCn1c(N2CCC(Cc3ccccc3)CC2)nc2c1c(=O)[nH]c(=O)n2C,7.4,63.0*,-49.0,-8.1
CCCCNc1c2c(nc3c(-c4ccccc4)c(C)nn13)CCC2,4.0,16.1,-32.8,-5.1
SMILES,PostGolgi yeast,PostGolgi ctrl,Yeast growth inh,Yeast life ext
C=CCC1c2cccc(C(=O)O)c2C(=O)N1c1cccc(C)c1 (configuration not stated),10.3,23.6,61.9*,-5.5
Cc1c(C(=O)N2CCC(C)CC2)sc2ncnc(N3CCN(c4ccccc4)CC3)c12,-4.7,21.6,-57.9,-5.8
Cc1cc(NC(=O)CN2C(=O)C3CC=CCC3C2=O)no1 (configuration not stated),3.6,5.0,-34.3,-5.8
O=C(ONC1=NCCCCC1)c1c(F)cccc1F,3.8,13.4,13.7,-5.6
Nc1cc(=O)[nH]c(SCC(=O)Nc2cc(Cl)cc(Cl)c2)n1,-10.3,17.4,-15.8,-5.8
CN(C)c1ccc(C(=O)c2ccccc2C(=O)O)c(O)c1,-0.5,7.0,-5.1,-0.2
CCCn1c2ccccc2c2cc(C(=O)O)ccc21,1.2,10.4,11.5,-10.0
CCOCCCNC(=O)C1CCN(C(=O)N(C)C)CC1,43.4*,-3.3,-25.1,-13.8
c1ccc(-c2nc(NCc3cccnc3)c3oc4ccccc4c3n2)cc1,16.8,55.0*,-49.0,-12.4
Cc1ccc(C(=O)NC(N2CCCC2)C(Cl)(Cl)Cl)cc1 (configuration not stated),-1.3,-3.5,26.2,-9.5
